Screens from PubChem.
An excerpt weighted towards active compounds, which were near 2.6% of everything screened.
EP2 mod: EP2 receptor (human) modulation; AID 940; EP2-expressing cells, cAMP HTRF FRET, PGE2 co-stimulation; P43116; induction, % at 25 µM; 260,000 tested, 0.83% active;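 active = compounds whose cAMP rise, as percent of the full-agonist control response, exceeds 60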;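 note: rat C6 glioma line stably carrying human EP2 under a CMV promoter; the protocol text gives 20 µM as final concentration; 100% = response of wells given 1 µM PGE2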
Target sequence (P43116 whole entry, looked up): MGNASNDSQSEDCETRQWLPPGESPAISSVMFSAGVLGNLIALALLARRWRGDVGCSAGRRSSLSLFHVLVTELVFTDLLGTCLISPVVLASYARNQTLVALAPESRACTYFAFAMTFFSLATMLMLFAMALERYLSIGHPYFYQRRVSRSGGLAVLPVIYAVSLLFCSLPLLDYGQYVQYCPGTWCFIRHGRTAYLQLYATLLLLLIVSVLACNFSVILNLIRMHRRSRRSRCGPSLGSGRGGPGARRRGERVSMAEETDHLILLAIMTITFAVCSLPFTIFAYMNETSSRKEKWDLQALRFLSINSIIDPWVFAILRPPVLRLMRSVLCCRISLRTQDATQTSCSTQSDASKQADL
EP2 antag: blocks the human prostaglandin E2 receptor EP2 | C6 glioma cells expressing human EP2, cAMP TR-FRET; cells stimulated with saturating PGE2 | inhibition, % at 25 µM | 260,000 tested, 0.52% active | AID 1422;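 active = percent inhibition above 40 after rounding to a whole number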;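 note: rat C6 glioma host cells with rolipram phosphodiesterase inhibitor present; the protocol text gives 20 µM as final concentration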
MC4R barr agon: agonists of human melanocortin 4 receptor (MC4R) beta-arrestin; P32245; U2OS MC4R beta-arrestin complementation, luminescence; percent of melanotan II response, DMSO zero; activation, % at 8.9 µM; 360,000 tested, 0.98% active;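 active = activation above a per-plate cutoff, the mean activation of sample wells on that plate plus 3 SD, cut at about 8% in these data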
Target sequence (P32245 whole entry, looked up): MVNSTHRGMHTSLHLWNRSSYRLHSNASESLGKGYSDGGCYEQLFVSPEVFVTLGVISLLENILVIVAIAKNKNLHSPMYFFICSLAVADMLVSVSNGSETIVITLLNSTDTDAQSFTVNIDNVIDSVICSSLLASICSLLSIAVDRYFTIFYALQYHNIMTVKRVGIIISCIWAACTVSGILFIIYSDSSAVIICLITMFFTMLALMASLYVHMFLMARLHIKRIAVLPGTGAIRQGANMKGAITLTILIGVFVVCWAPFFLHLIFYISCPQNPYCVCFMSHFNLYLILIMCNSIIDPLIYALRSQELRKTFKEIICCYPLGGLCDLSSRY
T cell modulator: T cell immune modulation candidate; 2C CD8+ T cell-vesicle binding, flow cytometry; hits give low values; response (vesicle binding), % at 7 µM; 330,000 tested, 0.068% active; AID 2052;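 active = response, share of CD8 T cells binding vesicles, and their 90th percentile fluorescence all below set limits, cut at about 80% in these data, passing the limit was not always enough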;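 note: values below 100% mean blocked vesicle binding to the CD8+ T cells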
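Test system: purified 2C TCR transgenic mouse naive CD8+ T cells. Probe or stimulus: QL9-peptide-loaded Drosophila micro-vesicles bearing Ld, ICAM-1 and B7-1. Incubation: binding step 1.5 h, 37 °C, antibody labelling 20 min, ice. Measured by: flow cytometry of vesicle-bound cells.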
Granule exo inh: lytic granule exocytosis inhibition; TALL-104 LAMP-1 surface exposure, flow cytometry; cells stimulated with thapsigargin and PMA; inhibition, % at 10 µM; 360,000 tested, 0.66% active; AID 651702;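 active = inhibition above about 55%, limit read from the data; inconclusive = no clear call, values can overlap the other calls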
MC4R antagonist: blocks human MC4R cAMP signaling; P32245; MC4R-expressing cells, MTII-stimulated cAMP, LANCE TR-FRET; inhibition, % at 6.5 µM; 360,000 tested, 0.48% active; AID 540295;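 active = inhibition above its plate's cutoff, the mean of tested wells on that plate plus 3 SD, cut at about 29% in these data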;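 note: 0% = Melanotan II alone and 100% = Melanotan II plus saturating MCL0020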
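Material: U2OS-MC4R stable cell line | Reagent: Melanotan II challenge after compound preincubation | Doses: One concentration, 6.5 µM nominal | Incubation: 30-min compound preincubation, 1-h Melanotan II challenge, 1-h detection, room temperature | Signal: TR-FRET cAMP assay | Replicates: One well per compound, no replicates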
The depositor's hits bear a star; i = inactive; ? = inconclusive; . = no result given.

SMILES | EP2 mod | EP2 antag | MC4R barr agon | T cell modulator | Granule exo inh | MC4R antagonist
CC(C)(C)n1nnnc1CN1CCN(Cc2ccc3c(c2)OCO3)CC1 | -22 | 6 | . | . | . | .
CCCCc1cn([C@@H](CCCCNC(=O)OC(C)(C)C)C(=O)N2CCN(C(=O)OC(C)(C)C)CC2)nn1 | -21 | 7 | -1 | 421 | 103* | 4
COc1ccccc1-c1cc(C(=O)Nc2ccccc2SC)no1 | 38 | 0 | 8.7* | 127 | 4 | -8
CCOc1ccc(NC(=O)COc2ccc(C(=O)NCc3cccnc3)cc2OC)cc1 | . | . | 1 | 112 | -5 | 10
C/C(N[O-])=C(\C)[N+]([O-])=[Fe].CC(=N\[O-])/C(C)=N/[O-].[NH2-].c1c[nH+]c[n-]1 | -9 | 44* | . | . | . | .
CCOC(=O)c1cc(C#N)c(NCc2ccccc2)nc1C | . | 4 | 8.8* | 553 | -1 | -7
CCOc1ccc(Br)cc1S(=O)(=O)NC1=NCCCCC1 | . | . | -2 | 198 | 7 | 2
O=C(Nc1ccc(N2CCCC2)cc1)c1cc(Cl)ccc1Cl | -22 | 7 | -1 | 227 | -5 | 3
CC[C@H](C)[C@H]1CNC(=O)C(=O)N1CC1CCN(CCc2ccc(Cl)c(Cl)c2)CC1 | . | . | 4 | . | -3 | -1
COc1nc(-c2ccc3c(c2)OCO3)n(-c2ccc(NC(=O)CSc3ccccc3)cc2)n1 | . | 8 | 1 | 923 | -1 | 16
COc1c(C)cccc1C(=O)NC(=S)Nc1cccc2nsnc12 | -80 | 129* | -1 | . | -1 | 6
COc1ccc(NC(=O)Cn2nnc(C(=O)NCc3cccc(OC)c3)c2N)cc1 | -7 | 8 | -1 | 275 | -3 | -1
OC(CNCC1CCCO1)Cn1c2ccc(Cl)cc2c2cc(Cl)ccc21 (configuration not stated) | -12 | 36 | 8.9* | 761 | 54 | -7
C#CCOCCOCCOCCNc1nc(N2CCN(C(=O)CCCCCCCCCCNC(=O)[C@H]([C@@H](C)CC)n3cc(CCCCN=C(N)N)nn3)CC2)nc(N2CCN(C(=O)CCCCCCCCCCNC(=O)[C@H](CO)n3cc(CCCCCN)nn3)CC2)n1 | . | . | -1 | 480 | -5 | 32*
Oc1ccccc1C1=Nc2ccccc2N=C(c2cccs2)C1 | 47 | 3 | -1 | 260 | 0 | -3
O=C(CSc1nc2ccccc2o1)N/N=C/c1ccco1 | . | . | -1 | 285 | 1 | 3
CN(C(=O)CSc1nnc(-c2cccs2)o1)C1CCS(=O)(=O)C1 (configuration not stated) | 10 | 3 | 0 | 279 | -2 | -5
O=C(COc1ccc(/C=N/NC(=O)c2cc3ccccc3o2)cc1Br)Nc1ccccc1 | -39 | 8 | 53* | 404 | -3 | 6
COC(=O)C(Cc1ccccc1)NC(=O)CCC(=O)NC(C)CCc1ccccc1 (configuration not stated) | . | . | 1 | 456 | 15 | 16
N#C/C(=C/c1cn(-c2ccccc2)nc1-c1cccc(OCc2ccccc2)c1)C(=O)NCCCn1ccnc1 | 4 | 3 | -2 | 206 | 28 | -1
Cc1cc(NC(=O)c2ccc(Br)c([N+](=O)[O-])c2)no1 | -5 | 6 | 9.3* | 276 | -8 | 19
COc1ccc(-n2nnc3c(=O)n(Cc4ccccc4C)cnc32)cc1 | 25 | 9 | -1 | 157 | -1 | -1
COc1cccc(-n2nnnc2S(C)(=O)=O)c1 | -9 | 19 | -3 | 122 | 80* | 43*
CC(=O)N(c1nc(CCl)cs1)c1ccc(C)cc1C | 62* | 10 | -4 | 543 | -4 | -2
CN(CC(=O)Nc1ccccc1Sc1ccccc1)C1CCCCC1 | 64* | 6 | -1 | 252 | 10 | -2
SMILES | EP2 mod | EP2 antag | MC4R barr agon | T cell modulator | Granule exo inh | MC4R antagonist
Clc1cc(Br)ccc1OCCCNCc1ccccc1 | -39 | 10 | 8.8* | 236 | 1 | 3
CNC(=S)N/N=C/c1c(C)cccc1Cl | -1 | 16 | 0 | 57 | 2 | 4
Cc1ccc(S(=O)(=O)NCC2CCC(C(=O)O)CC2)cc1 (configuration not stated) | 25 | 6 | 1 | i | 1 | -5
CCCCc1nc2sc3c(=O)[nH]cnc3c2c2c1CCCC2 | 61* | 10 | -1 | 198 | -2 | 25
O=C1NN(c2ccccc2)C(=O)/C1=C\c1cccc(OC(=O)c2cccs2)c1 | -42 | 40* | -2 | 485 | 25 | -4
C#CCOCCOCCOCCNc1nc(N2CCN(C(=O)Cn3cc(CCO)nn3)CC2)nc(N2CCN(C(=O)[C@H]([C@@H](C)CC)n3cc(CCCCN)nn3)CC2)n1 | . | . | -1 | . | 5 | 1
CC[n+]1c(/C=C/c2ccc(OC)c(OC)c2)ccc2ccccc21 | . | . | -1 | 177 | 7 | -22
O=C1CCCC(O)=C1C(C#Cc1ccccc1)C1=C(O)CCCC1=O | -39 | 43* | -2 | 371 | 1 | 0
CCc1nc(N2CCCC(C)C2)c2oc3ccccc3c2n1 (configuration not stated) | 61* | 7 | -2 | 413 | 8 | 9
CCOC(=O)C1=C(c2ccccc2)NC(SCC(=O)NC2CCCCC2)=C(C#N)C1c1ccco1 (configuration not stated) | 27 | 71* | 2 | 396 | -4 | 2
c1ccc(C(c2ccccn2)c2ccccn2)cc1 | 6 | 8 | -1 | 136 | 1 | 8
CSc1nc(-c2ccccc2)c2cc(Cl)ccc2n1 | 62* | 7 | 0 | 237 | -4 | 11
Cc1cccc(C(=O)Oc2ccccc2/C=N/Nc2ccc([N+](=O)[O-])cc2)c1 | -11 | 8 | 9.2* | 251 | -3 | 9
COc1ccc([C@H]2CC(=O)C=C(c3cccc(OCc4ccccc4)c3)C2)cc1 | . | . | 1 | 574 | 2 | 2
Cn1c(SCC(=O)Nc2cccc(F)c2)nnc1-c1ccncc1 | -20 | 9 | . | . | . | .
O=C(c1cc2ccccc2o1)N1CCN(S(=O)(=O)c2ccc(F)c(F)c2F)CC1 | . | . | 8.2* | 226 | -2 | 3
Cc1ccc(SCC(=O)Nc2ccc(-c3nc4ccccc4[nH]3)cc2)cc1 | -39 | 6 | 8.3* | 389 | 10 | 5
COC(=O)c1ccc2c(=O)[nH]c(COC(=O)c3[nH]c(C)c(C(C)=O)c3C)nc2c1 | . | . | -1 | 462 | 9 | 24
CCc1nonc1NC(=O)c1oc2cc(C)c(Cl)cc2c1C | . | . | 1 | 399 | 1 | 11
O=C=Nc1ccc(Cc2ccc(N=C=O)cc2)cc1 (tested in a mixture with another compound) | 10 | 45* | . | . | . | .
CNC(=S)N/N=C/c1c2ccccc2c(Cl)c2ccccc12 | . | . | 4 | 631 | 56* | 15
COC(=O)Cn1cc(C#N)c2ccccc21 | 3 | 13 | -1 | 160 | -2 | -1
O=C(COC(=O)Cc1cccc(C(F)(F)F)c1)NC(=O)NC1CCCC1 | . | . | 8.3* | 493 | -1 | 4
CCc1cc2cc3c(cc2nc1SCC(=O)Nc1cc(OC)cc(OC)c1)OCO3 | 69* | 12 | . | . | . | .
O=C(CCc1ccccc1)Nc1ccccc1C(=O)NCc1ccco1 | 11 | 14 | -2 | 319 | 1 | -2
